Assay outcomes: PubChem, several laboratories
KCNQ1 inh – human KCNQ1 channel inhibition | P51787 | CHO-K1 KCNQ1, FluxOR thallium flux fluorescence; active compounds read high | B-score at 10 µM | 1.3% of 310,000 active;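 active means compounds whose thallium flux B-score, printed positive for inhibition, exceeds three library SD while starting fluorescence stays within three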;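 further: channel opened by potassium depolarization with thallium stimulus after 20 min compound exposure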
KCNK9 block – blocks the human KCNK9 two-pore domain potassium channel. Q9NPC2. HEK293 KCNK9, FluxOR thallium flux fluorescence; active compounds read low. B-score at 10 µM. 1.2% of 310,000 active;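 active means ratio B-score over 3 SD below the library mean, with starting fluorescence within 5 SD of its mean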;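 further: negative B-score means less thallium flux so channel inhibition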
KCNK3 inh – human KCNK3 channel inhibition, primary screen; CHO-KCNK3 thallium flux, FluxOR fluorescence; active compounds read low; 0.84% of 340,000 active; O14649; B-score at 10 µM;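 active means B-score under library mean minus 4 SD, starting fluorescence ratio at most library mean plus 5 SD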;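 further: more negative B-score means stronger inhibition of thallium flux through KCNK3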
KCC2 mod – modulators of human KCC2 chloride dependent transport. Q9H2X9. KCC2 cells, thallium flux FluoZin-2 fluorescence. AID 1456. 2.2% of 190,000 active. B-score of Tl+ flux slope (higher = more flux/activation; lower = inhibition) at 10 µM;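 active means thallium flux slope and its plate-corrected score both differing from the plate sample mean at a set confidence after two filtering rounds, in either direction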;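 further: slope of fluorescence scaled to starting intensity during 10 to 20 s after thallium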
hERG rescue – shields human hERG channel from block by proarrhythmic agents; CHO-hERG, FluxOR thallium flux, dofetilide IC70 present; AID 1511; 0.51% of 310,000 active; Q12809; activation (rescue from dofetilide block), less the hit threshold, % at 10 µM;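 active means activation above the mean of controls blocked by dofetilide plus 5 SD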;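 further: thallium influx through hERG after potassium depolarization seen as dye fluorescence rise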
Target sequence (Q12809 whole entry, looked up): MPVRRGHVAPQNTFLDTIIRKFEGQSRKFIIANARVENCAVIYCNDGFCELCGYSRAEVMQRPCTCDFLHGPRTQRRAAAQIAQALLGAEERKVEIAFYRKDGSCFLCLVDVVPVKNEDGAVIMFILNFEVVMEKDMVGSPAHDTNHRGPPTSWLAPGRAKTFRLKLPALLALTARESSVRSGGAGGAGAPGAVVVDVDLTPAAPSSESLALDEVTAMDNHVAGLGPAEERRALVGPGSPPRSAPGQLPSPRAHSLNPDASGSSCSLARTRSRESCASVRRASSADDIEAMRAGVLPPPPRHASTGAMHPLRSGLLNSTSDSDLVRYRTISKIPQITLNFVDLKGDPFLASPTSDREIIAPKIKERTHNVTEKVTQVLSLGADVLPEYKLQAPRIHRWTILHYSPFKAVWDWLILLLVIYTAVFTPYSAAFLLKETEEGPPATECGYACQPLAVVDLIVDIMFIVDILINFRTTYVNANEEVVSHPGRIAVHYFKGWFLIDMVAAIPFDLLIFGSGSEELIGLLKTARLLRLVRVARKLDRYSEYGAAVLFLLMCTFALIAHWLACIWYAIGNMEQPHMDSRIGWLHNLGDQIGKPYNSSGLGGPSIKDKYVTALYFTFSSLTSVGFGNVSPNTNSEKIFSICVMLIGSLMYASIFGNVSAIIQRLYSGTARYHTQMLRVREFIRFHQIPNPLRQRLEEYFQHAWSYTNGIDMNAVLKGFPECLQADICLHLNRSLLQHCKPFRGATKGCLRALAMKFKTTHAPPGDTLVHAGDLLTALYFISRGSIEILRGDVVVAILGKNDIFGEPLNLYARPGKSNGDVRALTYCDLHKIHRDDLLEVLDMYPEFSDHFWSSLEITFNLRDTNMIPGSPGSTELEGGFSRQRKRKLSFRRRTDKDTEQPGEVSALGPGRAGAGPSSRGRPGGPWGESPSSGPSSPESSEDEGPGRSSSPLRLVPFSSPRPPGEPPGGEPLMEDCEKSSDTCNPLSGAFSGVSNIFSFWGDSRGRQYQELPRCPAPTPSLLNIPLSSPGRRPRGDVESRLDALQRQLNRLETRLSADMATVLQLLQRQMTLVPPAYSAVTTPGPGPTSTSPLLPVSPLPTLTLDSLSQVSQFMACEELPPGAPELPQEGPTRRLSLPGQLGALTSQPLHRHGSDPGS
KCNQ1 pot – human KCNQ1 channel potentiation or activation; CHO-K1 KCNQ1, thallium flux FluxOR fluorescence; active compounds read high; B-score at 10 µM; 0.35% of 310,000 active; AID 2648;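 active means fluorescence ratio B-score, a plate-corrected score, at least three library SD, with initial intensity B-score within 5 SD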
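Assay system: CHO-K1 cells stably expressing KCNQ1; Medium: assay buffer with matched DMSO; Also added: K+/Tl+ depolarizing stimulus; Dosing: single dose; Timing: dye 90 min, compound 20 min, room temperature; Measured by: kinetic FluxOR thallium fluorescence, 10-s 1-Hz baseline, 110-s post-stimulus read; Read-out: peak-minus-minimum fluorescence over initial fluorescence, negative-control normalized, B-scored.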
Numbers without * were called inactive; i = inactive; . = not tested or not shown. In the library only some 4.1% were active in any assay of this set; here they are far more common.

SMILES	KCNQ1 inh	KCNK9 block	KCNK3 inh	KCC2 mod	hERG rescue	KCNQ1 pot
COc1cc(C(C[N+](=O)[O-])c2c(-c3ccccc3)cc3ccccn23)cc(OC)c1OC (stereo not given)	i	-7.9*	i	-0.0097	-4	i
O=C(CC1C(=O)NCCN1Cc1cccc(C(F)(F)F)c1)NCCc1cnccn1 (stereo not given)	i	i	i	.	-13	i
CCOc1ccc(-n2cc(C(=O)Nc3cccc(C)n3)c3cc(OC)c(OC)cc3c2=O)cc1	i	i	i	-0.6	-14	13*
CC1CC1C(=O)OCc1cc(=O)n2cc(Br)ccc2n1 (stereo not given)	i	i	i	0.038	-5	i
CCOc1ccc(CCN2C(=S)N([C@@H](CC(C)C)CN3CCCC3CN3C(=S)NC[C@@H]3CC(C)C)C[C@@H]2CC(C)C)cc1 (stereo not given in full)	.	.	i	.	.	.
CC(NCc1cc(Br)ccc1OCC(=O)NCc1ccccc1)c1ccccc1 (stereo not given)	6*	i	i	-1	-39	i
Cc1c(Cc2ccccc2)sc(/N=C/c2c(O)ccc3ccccc23)c1C(N)=O	7*	i	i	1	-9	i
CC1=CC(C)(C)N2C(=O)C3(C(C#N)=C(N)Oc4cc(O)ccc43)c3cccc1c32 (stereo not given)	6*	i	i	-0.51	-16	i
Cc1ccc(C)c(NC(=S)N=Nc2c(O)n(C)c3ccc(S(=O)(=O)N4CCOCC4)cc23)c1	i	i	i	5.7*	-4	i
Cc1sc2nc(CSc3nnc(Cc4cccs4)n3C3CCCCC3)[nH]c(=O)c2c1C	i	i	i	.	-8	i
CCOC(=O)C1CCN(S(=O)(=O)c2c(Cl)ccc3nonc23)CC1	i	i	i	.	-19	9*
CCOC(=O)c1sc2nccc(N(C)C)c2c1N=CNOCc1ccccc1	.	.	i	-0.22	.	.
CC(C)c1ccc(S(=O)(=O)N2CCN(C(=O)C3CCCC3)CC2)cc1	i	i	i	.	-8	i
CCN1C(=O)C(CC(=O)Nc2ccc(OC)cc2)N(CCc2ccc(OC)cc2)C1=S (stereo not given)	6*	i	i	0.0016	-26	i
COc1cccc(-c2cc(C(=O)Nc3ccc([N+](=O)[O-])cn3)c3ccccc3n2)c1	i	-7.8*	i	1.2	-19	i
Cc1ccc2c(c1)N(C(=O)CCC(=O)NCc1ccccc1)CC(C)O2 (stereo not given)	i	i	i	.	-4	i
CCC(=O)NCCCCCCNC(=O)CC	i	i	i	0.93	6.9*	i
Cc1ccc(S(=O)(=O)N(C)c2ccc(OC(=O)c3cccs3)cc2)cc1	.	.	-9.5*	.	.	.
COc1ccc(CNC(=O)CN2C(=O)NC3(CCCCCCC3)C2=O)cc1	.	.	i	.	.	.
C[C@@H]1CN([C@@H](C)CO)C(=O)c2cc(NS(=O)(=O)c3cccs3)ccc2O[C@H]1CN(C)Cc1ccc(C(F)(F)F)cc1	.	.	i	.	.	.
O=C(N[C@@H](Cc1ccccc1)C(=O)OCc1ccccc1)c1nc[nH]c1C(=O)N1CCc2ccccc2C1	6*	i	i	-0.036	-8	i
CNC[C@@H](CC1CCCCC1)NC[C@H](CC(C)C)NCCc1cccc(C(F)(F)F)c1	9*	i	i	.	-30	i
O=C1C(Cl)=C(NS(=O)(=O)c2ccc([N+](=O)[O-])cc2)C(=O)c2ccccc21	6*	i	i	-1.3	-23	i
CCC(C)Sc1cccc(-c2nc3ccc(Cl)cn3c2NCc2ccccc2)c1 (stereo not given)	i	i	i	.	-24	i
CS(=O)(=O)N(CC(=O)N1CCOCC1)c1cc(C(F)(F)F)ccc1Cl	i	i	i	.	7.3*	i
SMILES	KCNQ1 inh	KCNK9 block	KCNK3 inh	KCC2 mod	hERG rescue	KCNQ1 pot
CCn1c(=O)c([N+](=O)[O-])c(Cl)c2ccccc21	7*	i	i	-2.4	-29	i
O=C(NN1CCOCC1)c1ccc(F)cc1	i	i	i	.	-12	i
O=C(NC(=S)Nc1cccc(Cl)c1N1CCOCC1)c1cccs1	i	i	i	3.5	17*	i
COc1ccccc1NS(=O)(=O)c1cc(NC(=O)c2cccs2)ccc1N1CCCC1	i	i	i	-0.14	-13	i
COc1ccc(C(=O)c2ccc([N+](=O)[O-])cc2)c(OC)c1OC	.	.	i	.	.	.
O=[N+]([O-])c1cccc(/C=N/Nc2ccccn2)c1	i	i	i	-2	-8	i
COCCNc1nc(N2CCCCC2)c2cnn(C)c2n1	i	i	i	.	-4	i
CCOC(=O)/C(=N\Nc1ccccc1Cl)N1CC(C)OC(C)C1 (stereo not given)	i	i	i	-1.3	-17	i
Nc1ccccc1SC/C=C/CSc1ccccc1N	i	i	i	.	-5	i
Cc1n[nH]c(=O)c2c(NC(=O)CSc3nn(-c4ccc(F)cc4)c(=S)s3)oc(C)c12	6*	i	i	.	-16	i
CCNC(=S)N/N=C/c1c(C)nn(-c2cccc(Cl)c2)c1Cl	i	i	i	0.99	-6	i
COc1c(N)c2c(c([N+](=O)[O-])c1OC)C(=O)OC2	.	.	i	.	.	.
Cc1cccc(-c2nnc(-c3cccc4ccccc34)o2)c1	.	.	-9.5*	.	.	.
C/C(=N\NC(=O)C1COc2ccccc2O1)c1ccc(N2CCOCC2)cc1 (stereo not given)	i	i	i	0.25	5.6*	30*
CC(C)n1c(CNC(=O)c2ccccc2F)nnc1SCC(=O)NC1CCCCC1	.	.	i	.	.	.
CC(NC(=O)c1ccccc1Cl)C(=O)OCc1cn2cc(Cl)ccc2n1 (stereo not given)	.	.	i	.	.	.
O=C(COC(=O)c1ccc(O)cc1O)N=c1sccn1Cc1ccccc1Cl	i	-6.9*	i	.	-10	i
CC1CCCN(CC(O)COc2ccc(S(=O)(=O)N3CCCC3)cc2[N+](=O)[O-])C1 (stereo not given)	.	.	i	.	.	.
COc1cc(C)c(CN2CCC(n3nccc3NC(=O)C3CCOC3)CC2)cc1C (stereo not given)	i	i	i	.	-4	i
CSc1nnc(N2C(=O)C(O)=C(C(=O)c3ccco3)C2c2cccc(Cl)c2)s1 (stereo not given)	9*	i	i	.	-21	i
CCCOc1cc(N(CC)CC)ccc1/C=C(/C#N)c1nc2ccc(C)cc2[nH]1	i	-11*	i	-0.83	-18	i
Cc1cc(C(F)(F)F)c2c(=O)[nH]c(=O)n(Cc3ccccc3)c2n1	i	i	i	-4.3*	-9	i
O=[N+]([O-])c1cc([N+](=O)[O-])c2c(=Nc3ccccc3)n(-c3ccccc3)n(O)c2c1	6*	i	-9.9*	-1	-29	i
CCCn1c(N)c(C(=O)CSc2n[nH]c(-c3ccccc3F)n2)c(=O)n(C)c1=O	.	.	i	.	.	.
CCCCN(CCCC)S(=O)(=O)c1ccc(NC(=O)c2ccc([N+](=O)[O-])cc2Cl)cc1	7*	i	i	0	-7	i
CCCCCCSc1nsc(NC(=O)CCC)n1	6*	i	i	.	-5	i
O=C(NCc1cc(C(F)(F)F)cc(C(F)(F)F)c1)C1CC(c2ccccc2C(F)(F)F)=NO1 (stereo not given)	i	i	.	.	-10	i
